PLC-gamma1 inh = blocks human PLC-gamma1 enzyme activity. P19174. purified PLC-gamma1, fluorogenic substrate, fluorescence. inhibition, % at 12.2 µM. 370,000 compounds, 0.84% hits. AID 720700; in the data active means inhibition above about 9.5%
PLCb3 inh = blocks human PLC-beta3 enzyme activity. Q01970. Purified PLC-beta3, fluorogenic substrate, fluorescence. inhibition, % at 12.2 µM. 370,000 compounds, 0.18% hits. AID 720704;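 further: 0% = median of compound wells on plate and 100% = full blocker control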
Arrestin-AP2 inh = human beta-arrestin and AP2 interaction inhibition. FITC-arrestin peptide / GST-AP2 beads, flow cytometry; AP2 beta2 appendage carries R879A mutation. 340,000 compounds, 0.31% hits. inhibition, % at 10 µM;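 active means inhibition above a set limit, near 3 SD of compounds lacking own fluorescence, cut at about 54% in these data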;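 further: plate controls were DMSO wells for no effect and 5 µM unlabelled arrestin peptide for full effect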
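System: GST-AP2 R879A glutathione beads | Also added: FITC-arrestin peptide, 50 nM | Times: 12 min plus 1 h, RT | Signal: Bead flow cytometry, FITC channel | Buffer or medium: PBS with 0.05% Tween 20 and 0.1% BSA | Read-out basis: Percent drop in bead-associated FITC signal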
NTR1 ag = NTR1 (human) agonism; P30989; NTR1-U2OS beta-arrestin-GFP spot imaging, agonist mode; activation, % at 20 µM; 330,000 compounds, 0.17% hits; AID 493036;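 active means activation at or above 40% of the spot to cytoplasm intensity ratio, with at least 20 cells analyzed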;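 further: 0% = DMSO without peptide and 100% = 100 nM NTR1 peptide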
Target sequence (P30989 whole entry, looked up): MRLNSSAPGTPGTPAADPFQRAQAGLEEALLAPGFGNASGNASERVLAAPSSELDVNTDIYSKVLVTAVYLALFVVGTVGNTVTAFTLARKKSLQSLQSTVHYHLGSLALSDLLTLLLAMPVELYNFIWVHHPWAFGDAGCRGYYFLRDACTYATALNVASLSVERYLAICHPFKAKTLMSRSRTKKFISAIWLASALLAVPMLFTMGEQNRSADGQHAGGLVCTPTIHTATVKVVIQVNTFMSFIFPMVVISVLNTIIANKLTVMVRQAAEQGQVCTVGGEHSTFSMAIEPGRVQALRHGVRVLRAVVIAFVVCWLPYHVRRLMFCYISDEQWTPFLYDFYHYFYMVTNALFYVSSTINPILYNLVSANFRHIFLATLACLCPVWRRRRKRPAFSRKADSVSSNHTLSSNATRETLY
PLCgamma1 ctr = inhibits human PLC-gamma1 in PLC-beta3 counter-screen. 3,300 compounds, 3.1% hits. purified PLC-gamma1, fluorogenic substrate, fluorescence. shares compounds with PLC-gamma1 inh. inhibition, % at 12.3 µM; in the data active means inhibition above about 9.5%
PLCbeta3 conf = confirmation of human PLC-beta3 inhibitors; shares compounds with PLC-gamma1 inh; purified PLC-beta3, fluorogenic substrate fluorescence; inhibition, % at 12.3 µM; 3,300 compounds, 1% hits; AID 743261
Active calls of the source: *; · = no result given. The list is not random: actives were taken first. Their share in the collection is about 1.3%. Unless noted, no stated cut-off is given here; in the data, active means inhibition above about 11%; inactive means the rest.

SMILES | PLC-gamma1 inh | PLCb3 inh | Arrestin-AP2 inh | NTR1 ag | PLCgamma1 ctr | PLCbeta3 conf
CCCC[C@@H]1C(=O)N2N=Cc3cc(C)c(C)cc3[C@H]2N2N=Cc3cc(C)c(C)cc3[C@@H]12 | 0 | -10 | · | · | · | ·
CCCNC(=O)C(Cc1ccccc1)NC(=O)c1ccccc1 (stereo not drawn) | 0 | 10 | -15 | -1 | · | ·
CCOC(=O)c1csc(N/N=C2\CCc3ccccc32)n1 | -4 | -11 | 6 | 10 | · | ·
O=C1/C(=C/C=C/c2ccco2)SC(=S)N1c1ccc(O)cc1 | 22* | -8 | 34 | 2 | -9 | -23
C/C(=N/NC(=O)c1ccccc1)c1ccc(NC(=O)C(F)(F)F)cc1 | 8 | 11* | 3 | -1 | -4 | -1
CC1C(=O)Nc2ccccc2N1C(=O)c1cccc(C(F)(F)F)c1 (stereo not drawn) | 13* | -3 | 48 | -2 | -4 | 1
CC(=O)Nc1ccc(-c2ccnc3c2CC(C)(C(=O)Nc2ccccc2)O3)cc1 (stereo not drawn) | 0 | 2 | · | · | · | ·
COc1cc(/C=N/NC(N)=S)cc(Br)c1OCc1ccccc1F | 2 | 0 | 0 | 39 | · | ·
Nc1ccc(O)c([N+](=O)[O-])c1 | 21* | 7 | 42 | -2 | 19* | 1
Cc1ccccc1NC(=O)Nc1ccc2c(c1)C(=O)N(C)[C@H]1CC[C@H](CC(=O)NCC3CC3)O[C@@H]1CO2 | 9 | 8 | · | · | · | ·
O=C(Nc1cc(C(F)(F)F)ccc1N1CCOCC1)c1ccccc1 | 3 | 0 | 1 | 2 | · | ·
COc1cc2c(cc1OC)[C@@H]1Cc3cc4c(cc3[C@H](C2)N1C)OCO4 | -3 | 2 | -4 | -4 | · | ·
O=C(NCCCN1CCC(Cc2ccccc2)CC1)C1CCN(S(=O)(=O)N2CCOCC2)CC1 | -2 | 2 | 22 | · | · | ·
COCCNC(=S)N(C)[C@H]1C[C@H]2c3[nH]c4c(-c5ccc6c(c5)OCO6)cccc4c3CCN2C[C@H]1[C@H](C)O | -10 | -13 | · | · | · | ·
COc1ccc(CNC(=O)[C@@H](Cc2ccccc2)NC(=O)[C@H]2O[C@@H](n3cnc4c(=O)[nH]c(N)nc43)[C@H](O)[C@@H]2O)cc1 | 3 | 1 | · | · | · | ·
O=C1/C(=C/c2ccccc2)SC(=S)N1C1CCS(=O)(=O)C1 (stereo not drawn) | -2 | -6 | -10 | -1 | · | ·
CC(=O)Nc1ccc(-c2ccnc3c2CC(C)(C(=O)NCCc2ccccc2)O3)cc1 (stereo not drawn) | 14* | 6 | · | · | -4 | 0
O=C(N[C@H](Cc1ccccc1)C(=O)NCCN1CCOCC1)[C@H]1O[C@@H](n2ccc(=O)[nH]c2=O)[C@H](O)[C@@H]1O | 0 | 2 | · | · | · | ·
Cn1c(=O)oc2cc(S(=O)(=O)N3CCC(C(=O)N4CCN(c5ccccc5)CC4)CC3)ccc21 | 4 | 3 | 5 | 0 | · | ·
CCn1c(SCc2ccc(OC)c(F)c2)nc2ccccc2c1=O | -1 | -8 | 0 | 1 | · | ·
CCCS(=O)(=O)N1CCC(C(=O)NCCN2CCC(Cc3ccccc3)CC2)CC1 | 15* | 13* | 1 | 1 | -5 | -5
Cc1cnc2ccc(F)cc2c1 | 12* | 6 | · | · | -5 | -4
CCn1c(SCc2ccc(F)cc2)nc2ccccc2c1=O | 11* | -1 | -1 | 5 | -4 | -6
CCCSc1nnc(-c2cccc(S(=O)(=O)N(C)C)c2)n1-c1cc(OC)ccc1OC | 2 | 2 | -5 | 2 | · | ·
CCOC(=O)N(NC(=O)C(O)(C(C)C)C(C)C)c1ccccc1 | -1 | -2 | 9 | 4 | · | ·
SMILES | PLC-gamma1 inh | PLCb3 inh | Arrestin-AP2 inh | NTR1 ag | PLCgamma1 ctr | PLCbeta3 conf
CCCCNC(=O)C1(C(=O)C2CC2)CC(c2ccccc2C(F)(F)F)=NO1 (stereo not drawn) | -2 | 1 | · | · | · | ·
COC(=O)[C@H](CC(C)C)N(Cc1cn(CC2CCCCC2)nn1)S(=O)(=O)c1ccc(F)cc1Br | 6 | 2 | · | · | · | ·
COCCN(CCOC)C(=O)[C@H](CCc1ccccc1)NC(=O)[C@H]1O[C@@H](n2cnc3c(N)ncnc32)[C@H](O)[C@@H]1O | 1 | 1 | · | · | · | ·
C=CC[C@@H](CC(=O)NCCO)C(=O)N[C@@H](COC(=O)[C@@H](CC=C)CC(=O)OC(C)(C)C)Cc1ccccc1 | 10.0* | 7 | 18 | 5 | -7 | -4
O=C(c1ccc(Br)cc1)c1cc([N+](=O)[O-])ccc1N1CCCCC1 | 14* | 0 | 5 | -1 | -5 | -8
CC(=O)Nc1ccc(-c2ccnc3c2CC(C)(C(=O)NCc2ccc(N4CCN(C)CC4)cc2)O3)cc1 (stereo not drawn) | 0 | 11* | · | · | -2 | 1
Cc1cc(C(=O)NNC(=S)NCc2ccccc2)cs1 | -1 | 13* | -9 | -2 | -9 | 5
c1ccc(-c2csc(Nc3cccnc3)n2)cc1 | 5 | -4 | 3 | 4 | · | ·
C/C(Cl)=C/Cn1c(SCC(C)C)nc2c1c(=O)[nH]c(=O)n2C | 4 | 1 | 5 | 2 | · | ·
COC(=O)c1cc(COC(=O)c2nc3nc(C)cc(C)n3n2)oc1C | 9 | 12* | 4 | 2 | 1 | 3
NS(=O)(=O)c1ccc(NC(=S)NC(=O)C2CCCCC2)cc1 | 11* | 8 | -4 | -1 | -5 | -5
CCCNC(=O)C(Cc1cccc(Cl)c1)NC(=O)c1ccccc1 (stereo not drawn) | 5 | 14* | -1 | 0 | -1 | 2
COC(=O)[C@H](C(C)C)N(Cc1cn(Cc2ccccc2)nn1)S(=O)(=O)c1ccccc1Br | -1 | 4 | · | · | · | ·
O=C1/C(=C\c2ccco2)SC(=S)N1c1ccc(O)cc1 | 1 | -2 | 21 | 6 | · | ·
NN1C(=O)/C(=C\c2ccco2)SC1=S | 18* | -8 | 14 | 1 | -7 | -5
Cc1cccc(CC2S/C(=N/N=C/c3ccco3)N(c3ccccc3)C2=O)c1 (stereo not drawn) | 11* | 4 | 14 | 3 | 0 | -1
C=CCCC(=O)N(Cc1ccccc1)c1ccccc1C(=O)Nc1cc(OC)ccc1OC | -9 | -16 | · | · | · | ·
O=c1c(Cl)c(NCC2CCCO2)cnn1C12CC3CC(CC(C3)C1)C2 (stereo not drawn) | 12* | -1 | 6 | 3 | -7 | -2
Nc1cc([N+](=O)[O-])ccc1O | 2 | -1 | -3 | 0 | · | ·
Cn1c(=O)oc2cc(S(=O)(=O)N3CCN(c4ccccc4)CC3)ccc21 | 11* | 4 | 7 | 3 | 7 | 2
COc1ccccc1NC(=O)Cn1c(=O)n(C)c(=O)c2sc3c(c21)COC(C)(C)C3 | 13* | 2 | -14 | 2 | -5 | 1
Cn1cnnc1SCC(=O)n1c2ccccc2c2ccccc21 | 14* | 8 | -6 | 1 | -10 | -6
CCc1c(-c2cccc(F)c2)ncn1CCc1ccccc1OC | 0 | 5 | · | · | · | ·
CCCC(O)(CCC)C(=O)NN(C(=O)CCl)c1ccccc1 | 9.7* | 2 | -5 | 2 | -2 | -2
COc1cccc(CNCc2ccccn2)c1OC | 3 | 14* | 0 | 2 | -6 | -4
Nc1[nH]c2cc(Cl)ccc2c1C(=O)NCCc1ccc(Cl)cc1 | -6 | -3 | · | · | · | ·
